Substitutions are numbered along the chain they refer to. Like-named read-outs stand apart in the source and are kept apart here.
Key:
[1] = target: T1, human Hv1 H193A (H^3.71A) (Homo sapiens, UniProt Q96D96, H193A); assay: Whole-cell voltage clamp, Zn^2+ modulation of GAQ gating; type: cell-based
T1 sequence (Q96D96 1-273 H193A): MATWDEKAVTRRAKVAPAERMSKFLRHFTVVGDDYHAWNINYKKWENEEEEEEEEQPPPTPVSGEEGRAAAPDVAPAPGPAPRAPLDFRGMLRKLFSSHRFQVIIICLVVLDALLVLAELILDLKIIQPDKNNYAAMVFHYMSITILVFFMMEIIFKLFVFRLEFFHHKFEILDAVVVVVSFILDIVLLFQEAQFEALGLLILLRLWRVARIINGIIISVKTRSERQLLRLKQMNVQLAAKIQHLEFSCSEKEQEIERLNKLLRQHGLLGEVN
Method in brief: (§1)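 Whole-cell patch clamp at ~21°C. Pipette and bath (mM): ~80 TMA-MeSO3, 100 Bis-Tris, 8 HCl, pH 6.5, 310–320 mOsm. ZnCl2 was diluted into bath solution and applied by gravity superfusion, at least 2 min per change. Test step voltage was set per construct from its V0.5. G_STEP = end-of-step current/(V−V_REV). Effect = 1 − G_Zn/G_control, fitted to the Hill equation. IC50 and nH are means ± SEM from separate cells. ΔpIC50 was tested by unpaired t test, P<0.05.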

[2] = target: T2, human Hv1 H140A (H^2.40A) (Homo sapiens, UniProt Q96D96, H140A); assay: as above; type: cell-based
T2 sequence (Q96D96 1-273 H140A): T1 sequence (Q96D96 1-273 H193A) with H140A, A193H
Method in brief: as §1

[3] = target: T1, human Hv1 H193A (H^3.71A); conditions: ref Ramsey et al., 2006; cited from earlier work
human Hv1 WT = target: T3, human Hv1 WT (Homo sapiens, UniProt Q96D96); assay: Whole-cell voltage clamp, Zn^2+ modulation of GAQ gating; type: cell-based
T3 sequence (Q96D96 1-273): T1 sequence (Q96D96 1-273 H193A) with A193H
Method in brief: as §1

[4] = target: T4, human Hv1 D123H (D^1.62H) (Homo sapiens, UniProt Q96D96, D123H); assay: as above; type: cell-based
T4 sequence (Q96D96 1-273 D123H): T1 sequence (Q96D96 1-273 H193A) with D123H, A193H
Method in brief: as §1

[5] = target: human Hv1 H140A-D185H-H193A-R205H (Homo sapiens, UniProt Q96D96, D185H/H140A/H193A/R205H); assay: as above; type: cell-based
Chain of human Hv1 H140A-D185H-H193A-R205H (Q96D96 whole entry H140A/D185H/H193A/R205H): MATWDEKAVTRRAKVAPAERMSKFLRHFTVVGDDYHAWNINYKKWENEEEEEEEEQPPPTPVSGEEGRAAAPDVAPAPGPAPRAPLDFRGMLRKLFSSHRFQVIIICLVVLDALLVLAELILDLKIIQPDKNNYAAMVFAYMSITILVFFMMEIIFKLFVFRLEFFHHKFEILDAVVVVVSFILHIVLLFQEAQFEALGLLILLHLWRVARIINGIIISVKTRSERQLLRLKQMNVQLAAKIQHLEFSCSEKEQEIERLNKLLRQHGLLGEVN
Method in brief: as §1

human Hv1 H140A-D185H = target: T5, human Hv1 H140A-D185H (Homo sapiens, UniProt Q96D96, D185H/H140A); assay: as above; type: cell-based
T5 sequence (Q96D96 1-273 H140A/D185H): T1 sequence (Q96D96 1-273 H193A) with H140A, D185H, A193H
Method in brief: as §1

human Hv1 D123H-H193A = target: T6, human Hv1 D123H-H193A (Homo sapiens, UniProt Q96D96, D123H/H193A); assay: as above; type: cell-based
T6 sequence (Q96D96 1-273 D123H/H193A): T1 sequence (Q96D96 1-273 H193A) with D123H
Method in brief: as §1

[6] = VSTEP 100 mV, calculated as log (IC50)
[7] = read-out: IC50, fit of the mean data to a Hill function, Fig. 2C
[8] = VSTEP 80 mV, calculated as log (IC50)
[9] = read-out: IC50, fit of the mean data to a Hill function, Fig. 4B
[10] = read-out: Mean IC50 @ VSTEP, VSTEP 80 mV, pH 6.5, mean of fits in separate cells

For `[Cl-].[Cl-].[Zn+2]` [Zn^2+, ZnCl2], which “nH, fit of the mean data to a Hill function” value (shortened to “nH, fit of the mean data”) ([1]; Fig. 2C) is on record?
Its value is 1.0.

And the “Mean ΔpIC50 = (pIC50_1 - pIC50_2)” value ([1]; H193A vs WT)?
The value was −1.37.

What about the Hill value ([1]; VSTEP 100 mV) of the same compound?
Its Hill value is 1.04.

And the pIC50 [1, 6]?
Its pIC50 is −4.06.

And the IC50 [1, 7]?
Its IC50 is 82.2 µM.

What about the “nH, fit of the mean data” value ([2]; Fig. 2C) of the same compound?
Its value is 0.7.

What about the “Mean ΔpIC50 = (pIC50_1 - pIC50_2)” value ([2]; H140A vs WT) of the same compound?
Its value is −1.02.

And the Hill value ([2]; VSTEP 100 mV)?
Its Hill value is 0.67.

What about the pIC50 [2, 6] of the same compound?
The pIC50 was −4.41.

And the IC50 [2, 7]?
The IC50 was 39 µM.

What about the “decrease of Zn^2+ potency by single mutation” value [3] of the same compound?
Its value is 10- to 30 fold.

And the “nH, fit of the mean data” value (human Hv1 WT; Fig. 2C)?
The value was 0.8.

What about the Hill value (human Hv1 WT; VSTEP 100 mV) of the same compound?
The Hill value was 0.81.

And the pIC50 (human Hv1 WT; [6])?
Its pIC50 is 5.44.

What about the “Mean ΔpIC50 = (pIC50_1 - pIC50_2)” value ([4]; D123H vs WT) of the same compound?
The value was 0.11.

What about the “nH, fit of the mean data” value ([4]; Fig. 4B) of the same compound?
The value was 0.8.

And the Hill value ([4]; VSTEP 80 mV)?
The Hill value was 0.95.

What about the pIC50 [4, 8] of the same compound?
The pIC50 was 5.56.

What about the IC50 [4, 9] of the same compound?
The IC50 was 2.5 µM.

And the IC50 [4, 10]?
The IC50 was 4.3 µM.

What about the “Mean ΔpIC50 = (pIC50_1 - pIC50_2)” value ([5]; H140A-D185H-H193A-R205H vs H140A-D185H-H193A) of the same compound?
The value was 0.54.

What about the “Mean pIC50” value ([5]; Table 2 only, calculated as log (IC50)) of the same compound?
The value was −3.68.

What about the “nH, fit of the mean data” value (human Hv1 H140A-D185H; Fig. 4D) of the same compound?
The value was 0.6.

What about the “Mean ΔpIC50 = (pIC50_1 - pIC50_2)” value (human Hv1 H140A-D185H; H140A-D185H vs D185H) of the same compound?
The value was −0.42.

What about the “Mean ΔpIC50 = (pIC50_1 - pIC50_2)” value (human Hv1 H140A-D185H; H140A-D185H vs H140A) of the same compound?
Its value is 0.54.

And the Hill value (human Hv1 H140A-D185H; VSTEP 120 mV)?
The Hill value was 0.81.

And the pIC50 (human Hv1 H140A-D185H; VSTEP 120 mV, calculated as log (IC50))?
The pIC50 was −4.96.

What about the IC50 (human Hv1 H140A-D185H; read-out: IC50, fit of the mean data to a Hill function, Fig. 4D) of the same compound?
The IC50 was 18 µM.

And the “Mean ΔpIC50 = (pIC50_1 - pIC50_2)” value (human Hv1 D123H-H193A; D123H-H193A vs H193A)?
The value was 0.47.

What about the “nH, fit of the mean data” value (human Hv1 D123H-H193A; Fig. 4B) of the same compound?
Its value is 0.9.

And the Hill value (human Hv1 D123H-H193A; VSTEP 80 mV)?
The Hill value was 1.06.

What about the pIC50 (human Hv1 D123H-H193A; [8]) of the same compound?
The pIC50 was −4.54.

And the IC50 (human Hv1 D123H-H193A; [9])?
The IC50 was 28.6 µM.

What about the IC50 (human Hv1 D123H-H193A; [10]) of the same compound?
The IC50 was 36 µM.
